Where “and” joins values, the source holds several entries; their conditions need not be identical. Equal values may be shown once.
Key:
Staphylococcus aureus [1] = assay: Antibacterial activity against Staphylococcus aureus ATCC 29213 assessed as inhibition of bacterial growth incubated for 24 hrs by CLSI based broth microdilution method; assay type: functional
Escherichia coli = assay: Antibacterial activity against Escherichia coli ATCC 25922 assessed as inhibition of bacterial growth incubated for 24 hrs by CLSI based broth microdilution method; assay type: functional
Staphylococcus aureus [2] = assay: Antibacterial activity against methicillin resistant Staphylococcus aureus ATCC BAA 1556 assessed as inhibition of bacterial growth incubated for 24 hrs by CLSI based broth microdilution method; assay type: functional
Pseudomonas aeruginosa = assay: Antibacterial activity against Pseudomonas aeruginosa […] assessed as inhibition of bacterial growth incubated for 24 hrs by CLSI based broth microdilution method; assay type: functional
Klebsiella pneumoniae = assay: Antibacterial activity against Klebsiella pneumoniae ATCC BAA 1705 assessed as inhibition of bacterial growth incubated for 24 hrs by CLSI based broth microdilution method; assay type: functional
Erythrocyte = assay: Hemolytic activity in human RBC incubated for 2 hrs by spectrophotometrical analysis; assay type: toxicity, cell-based
Summary of the method: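 Human erythrocytes (4% suspension in PBS) mixed 1:1 with 2-fold serial peptide dilutions, 2 h at 37 °C without agitation. After centrifugation, supernatant hemoglobin read at 567 nm. 0% hemolysis set by PBS, 100% by 1% Triton X-100. HC50 is the concentration giving 50% hemolysis.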

Substance | MIC (Staphylococcus aureus [1]) | MIC (Escherichia coli) | MIC (Staphylococcus aureus [2]) | MIC (Pseudomonas aeruginosa) [µg/mL] | MIC (Klebsiella pneumoniae; read-out: MIC) [µg/mL] | HC50 (Erythrocyte) | MIC (Klebsiella pneumoniae) [µM]
H-RWWRRAWAR-NH2 | > 100 µg/mL and > 74.5 µM | > 100 µg/mL and > 74.5 µM | > 100 µg/mL and > 74.5 µM | > 100 | > 100 |  | 
H-RWARRWARWWR-NH2 |  | 100 µg/mL | 100 µg/mL | 100 | > 100 |  | 
H-RAWRRWWRAA-NH2 | > 100 µg/mL and > 70.7 µM | > 100 µg/mL and > 70.7 µM | > 100 µg/mL and > 70.7 µM | > 100 | > 100 |  | 
H-RWWRRWAR-NH2 | > 100 µg/mL and > 78.7 µM | > 100 µg/mL and > 78.7 µM | > 100 µg/mL and > 78.7 µM | > 100 | > 100 |  | 
H-RAARRWARWWR-NH2 | 100 µg/mL | > 100 µg/mL and > 63.7 µM | 100 µg/mL | > 100 | > 100 |  | 
H-RRWWRRW-NH2 |  | > 100 µg/mL and > 83.3 µM | 100 µg/mL | > 100 | > 100 |  | 
Ac-RWIRRWIRWWR-NH2 |  | 100 µg/mL |  |  | 100 |  | 
H-RWRRWWR-NH2 | 100 µg/mL | > 100 µg/mL and > 83.3 µM | 100 µg/mL | > 100 | > 100 |  | 
H-RWWRRWR-NH2 | 100 µg/mL | > 100 µg/mL and > 83.3 µM | 100 µg/mL | > 100 | > 100 |  | 
H-RAWRRWWRA-NH2 | > 100 µg/mL and > 74.5 µM | > 100 µg/mL and > 74.5 µM | > 100 µg/mL and > 74.5 µM | > 100 | > 100 |  | 
H-RWWRRAWRA-NH2 | > 100 µg/mL and > 74.5 µM | > 100 µg/mL and > 74.5 µM | > 100 µg/mL and > 74.5 µM | > 100 | > 100 |  | 
Ac-KWAKKWAKWWKK-NH2 |  | 100 µg/mL | 100 µg/mL | 100 | 100 |  | 
H-RAWRRWARAW-NH2 | > 100 µg/mL and > 70.7 µM | > 100 µg/mL and > 70.7 µM | > 100 µg/mL and > 70.7 µM | > 100 | > 100 |  | 
H-RWWRAAWRR-NH2 | > 100 µg/mL and > 74.5 µM | > 100 µg/mL and > 74.5 µM | > 100 µg/mL and > 74.5 µM | > 100 | > 100 |  | 
Ac-RWARRWARWWRR-NH2 |  | 100 µg/mL |  | 100 | > 100 | 110 ug ml-1 and 58.4 µM | 
H-RWWRRAWRAA-NH2 | > 100 µg/mL and > 70.7 µM | > 100 µg/mL and > 70.7 µM | > 100 µg/mL and > 70.7 µM | > 100 | > 100 |  | 
H-WRRWARRW-NH2 | > 100 µg/mL and > 78.7 µM | > 100 µg/mL and > 78.7 µM | > 100 µg/mL and > 78.7 µM | > 100 | > 100 |  | 
H-RWIRRWIRWWR-NH2 |  | 100 µg/mL |  |  | 100 |  | 56.5
